HIV Rev-RRE inh = disrupts HIV-1 Rev binding to RRE RNA; P05866; Rev peptide-RRE RNA binding, FRET; inhibition, % at 8 µM; 0.79% of 97,000 active; AID 704;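 active = inhibition above the screen-wide mean plus 3 SD, cut at about 35% in these data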;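 also: 0% = median DMSO wells and 100% = median Neomycin B control wells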
Target sequence (P05866 whole entry, looked up): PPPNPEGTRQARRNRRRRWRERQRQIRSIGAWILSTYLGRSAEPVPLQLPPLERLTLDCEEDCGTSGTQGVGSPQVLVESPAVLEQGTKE
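Assay system: Rev peptide and RRE RNA, both fluorescently labelled; times: 5 min preincubation and 15 min binding, 25 °C; detection: FRET, ex 480 nm, em 540 and 671 nm; read-out basis: % inhibition from 671/540 nm acceptor-to-donor ratio, scaled between controls; benchmarks: DMSO low control, neomycin B high control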
FAK blocker = blocks human focal adhesion kinase activity. biochemical FAK kinase activity assay. 0.84% of 97,000 active. inhibition, %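 (tested at 7 µM)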; in the data active = inhibition above about 19%;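 also: 0% = DMSO and 100% = reference compound high control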
Cav3 T inh = blocks human Cav3.2 T-type calcium channel. Cav3.2-expressing cells, Fluo-4 calcium fluorescence FDSS; stronger effect = lower value. B-score at 10 µM. 4% of 100,000 active. AID 449739;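 active = single-dose well whose peak fluorescence ratio is a statistical outlier from its plate by either plate-standardised score or position-corrected B-score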
Pyk2 oligo antag = blocks oligomerization of human Pyk2 in cells. Q14289. Q293 cells, Pyk2 FERM NanoBiT luminescence; stronger effect = lower value. z-score (the deposit names both 25 µM and 10 µM). 0.83% of 99,000 active. AID 1347419;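 active = Z-score of -3 or lower, scaled per plate to the spread of control and sample wells; inactive = z-score above -3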;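 also: negative z-score means lost luminescence so less FERM oligomerization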
Plk1 PBD FP = blocks phosphopeptide binding to human Plk1 polo box domain | Plk1 PBD phosphopeptide binding, fluorescence polarization | inhibition, %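 (tested at about 20 µM)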 | 0.13% of 97,000 active; in the data active = inhibition above about 34%, passing the limit was not always enough
PLK1 inh = PLK1 (human) kinase inhibition. P53350. recombinant PLK1 kinase, TR-FRET peptide phosphorylation. inhibition, % at 10 µM. 0.53% of 97,000 active. AID 619;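 active = inhibition of 50% or more in the single-concentration screen; inactive = inhibition below 50%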;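 also: 0% = DMSO max control and 100% = H-89 dihydrochloride min control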
Active calls of the source: *; [ ] = another dose, or the depositor's remark. In the library only some 5.8% were active in any assay of this set; here they are far more common.

O=C(CN(C(=O)CSc1nc2ccccc2o1)c1cccc(F)c1)NC1CCCCC1 was read as HIV Rev-RRE inh 7.6, FAK blocker 7.0, Cav3 T inh -5.63*, Pyk2 oligo antag -0.46, Plk1 PBD FP 16.5 and PLK1 inh -2.8.
`Cc1ccc(-c2cn(S(=O)(=O)c3cccc4nsnc34)nc2N)cc1` gave HIV Rev-RRE inh -0.5, FAK blocker 2.3, Cav3 T inh -7.76*, Pyk2 oligo antag -1.05, Plk1 PBD FP 20.1 and PLK1 inh 0.5.
`COc1ccc(N=c2sc3ccccc3n2C)cc1` gave HIV Rev-RRE inh 9.3, FAK blocker -1.6, Cav3 T inh -0.112, Pyk2 oligo antag -0.75, Plk1 PBD FP -12.8 and PLK1 inh -7.1.
Screening O=C(Cn1c(-c2cscn2)nc2ccccc21)Nc1ccc2ccccc2c1 returned HIV Rev-RRE inh -4.0, FAK blocker 0.5, Cav3 T inh -4.8*, Pyk2 oligo antag -2.6, Plk1 PBD FP 3.7 and PLK1 inh -9.9.
CC(C)CC(c1nnnn1CC1CCCO1)N1CCN(c2nc3ccccc3s2)CC1 (stereo unspecified) was read as Pyk2 oligo antag -1.86.
For CCn1c(COc2cccc(C)c2)nnc1SCC(=O)Nc1cccc(C(=O)OC)c1 the results were HIV Rev-RRE inh 11.1, FAK blocker -1.2, Cav3 T inh -0.448, Pyk2 oligo antag 1.88, Plk1 PBD FP 10.4 and PLK1 inh -9.3.
O=C1C(=O)N(CCCN2CCOCC2)C(c2cccs2)/C1=C(/O)c1ccc2c(c1)OCO2 (stereo unspecified) was read as HIV Rev-RRE inh -2.7, FAK blocker -4.4, Cav3 T inh 0.694, Plk1 PBD FP 3.8 and PLK1 inh -5.8.
Screening N#CCC(CNc1ncc(C(F)(F)F)cc1Cl)OC(=O)c1cccc([N+](=O)[O-])c1 (stereo unspecified) returned HIV Rev-RRE inh 18.7, FAK blocker -3.8, Cav3 T inh -2.47, Pyk2 oligo antag -0.27, Plk1 PBD FP 31.8 and PLK1 inh -5.7.
COc1ccc(N(CC(=O)Nc2cccc(C)c2C)S(=O)(=O)c2c(C)n[nH]c2C)cc1 was read as HIV Rev-RRE inh 4.6, FAK blocker -3.0, Cav3 T inh -0.353, Pyk2 oligo antag -3.26*, Plk1 PBD FP -20.5 and PLK1 inh 6.6.
For CC(C)[C@H](NS(=O)(=O)c1ccccc1)C(=O)OCn1nnc2ccccc2c1=O the results were HIV Rev-RRE inh -0.9, FAK blocker -2.2, Cav3 T inh -0.347, Pyk2 oligo antag 0.97, Plk1 PBD FP -9.1 and PLK1 inh 1.3.
`CC(C)(C)NC(=O)c1ccc2c(c1)N(CC(=O)N1CCN(c3ccc(F)cc3)CC1)C(=O)C(C)(C)O2` gave HIV Rev-RRE inh -0.8, FAK blocker 2.6, Cav3 T inh 1.91, Pyk2 oligo antag -0.99, Plk1 PBD FP -26.3 and PLK1 inh -6.0.
Screening O=C(NC(Cc1ccccc1)C(=O)OCC(=O)N1CCc2ccccc21)c1ccco1 (stereo unspecified) returned Cav3 T inh -4.66* and Pyk2 oligo antag 0.68.
For O=C(CCSc1ccc(Cl)c(Cl)c1)NC12CC3CC(CC(C3)C1)C2 the results were HIV Rev-RRE inh 10.5, FAK blocker -0.1, Cav3 T inh -5.92*, Pyk2 oligo antag 0.02, Plk1 PBD FP -21.5 and PLK1 inh -10.6.
Screening COc1cccc(COc2ccc3c(C)c(Cc4ccccc4)c(=O)oc3c2)c1 returned HIV Rev-RRE inh 10.6, FAK blocker -8.4, Cav3 T inh -3.68*, Pyk2 oligo antag -0.49, Plk1 PBD FP -3.6 and PLK1 inh 2.5.
For CC(=O)c1cc(NC(=O)c2ccc(C)cc2)c(=O)oc1/C=C/N(C)C the results were HIV Rev-RRE inh 122.3*[fluorescence artefact?], FAK blocker -3.7, Cav3 T inh -3.13, Pyk2 oligo antag -0.97, Plk1 PBD FP -105.8 and PLK1 inh -14.2.
CCCCn1c(=O)n(CC(=O)Nc2c(CC)cccc2CC)c(=O)c2c1nc(CO)n2CCC was read as HIV Rev-RRE inh -0.4, FAK blocker -2.3, Cav3 T inh -0.202, Pyk2 oligo antag 0.11, Plk1 PBD FP -9.5 and PLK1 inh 2.4.

Assay outcomes: PubChem BioAssay, several laboratories
